Test results from ChEMBL document CHEMBL3352313 (J Med Chem, 2014).

Legend:
[1] = Elimination half life in Sprague-Dawley rat 1 mg/kg, iv administered as single dose by LC/MS/MS utilizing electrospray ionization method; assay type: ADME, organism-based; parameters: dose 1 mg/kg, route intravenous; conditions: in vivo, read-out: beta t1/2
Homo sapiens = species on record: Homo sapiens; assay: Selectivity index, ratio of EC50 for human muscarinic acetylcholine receptor subtype 3 to EC50 for human muscarinic acetylcholine receptor subtype 5
[2] = biological target: T1, Muscarinic acetylcholine receptor M5 (Homo sapiens) (UniProt P08912); assay: Positive allosteric modulator activity at human muscarinic acetylcholine receptor subtype 5 expressed in CHO cells assessed as fold shift in acetylcholine-induced response at 10 uM by calcium mobilization assay; assay type: functional, cell-based
T1 sequence (whole entry): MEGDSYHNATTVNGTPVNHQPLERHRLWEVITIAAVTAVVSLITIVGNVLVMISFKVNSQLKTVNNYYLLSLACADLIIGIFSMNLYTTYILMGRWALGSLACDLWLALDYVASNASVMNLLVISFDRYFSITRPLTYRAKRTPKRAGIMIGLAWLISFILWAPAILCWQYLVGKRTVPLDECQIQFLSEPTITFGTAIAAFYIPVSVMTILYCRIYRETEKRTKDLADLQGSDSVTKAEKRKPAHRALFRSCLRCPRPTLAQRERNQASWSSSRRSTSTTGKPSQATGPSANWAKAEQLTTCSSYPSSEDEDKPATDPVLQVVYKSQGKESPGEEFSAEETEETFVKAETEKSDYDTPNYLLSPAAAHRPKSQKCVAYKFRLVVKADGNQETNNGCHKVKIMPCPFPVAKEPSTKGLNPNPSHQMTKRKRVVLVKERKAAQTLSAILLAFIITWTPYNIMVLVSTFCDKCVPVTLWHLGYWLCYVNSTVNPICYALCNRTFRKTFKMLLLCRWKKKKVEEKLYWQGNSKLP
Summary of the method: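 In hM5 CHO cells by calcium mobilization, PAM at a fixed 10 μM or vehicle is added before an ACh concentration-response curve. Fold shift is the ratio of ACh potency without PAM to potency with PAM.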

[3] = biological target: T2, Muscarinic acetylcholine receptor M5 (Rattus norvegicus, UniProt P08911); assay: Activity at rat muscarinic acetylcholine receptor subtype 5 expressed in CHO cells by calcium mobilization assay; assay type: functional, cell-based
T2 sequence (P08911 whole entry): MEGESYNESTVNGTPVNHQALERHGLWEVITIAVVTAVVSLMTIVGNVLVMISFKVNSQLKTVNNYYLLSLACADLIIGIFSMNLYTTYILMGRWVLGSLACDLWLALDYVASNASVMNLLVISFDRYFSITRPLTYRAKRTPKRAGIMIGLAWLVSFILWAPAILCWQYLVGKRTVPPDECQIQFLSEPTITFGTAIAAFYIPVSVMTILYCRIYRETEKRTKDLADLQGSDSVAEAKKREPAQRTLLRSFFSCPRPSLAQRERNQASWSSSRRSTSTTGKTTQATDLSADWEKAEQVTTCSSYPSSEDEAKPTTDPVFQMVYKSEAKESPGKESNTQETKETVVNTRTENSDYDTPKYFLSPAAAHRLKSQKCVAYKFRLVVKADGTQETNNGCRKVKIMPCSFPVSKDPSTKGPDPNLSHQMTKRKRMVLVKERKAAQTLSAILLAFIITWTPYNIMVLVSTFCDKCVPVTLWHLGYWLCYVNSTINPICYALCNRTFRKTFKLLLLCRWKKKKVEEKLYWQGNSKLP
Summary of the method: (§1)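 Muscarinic subtype selectivity by fluorescence calcium mobilization in highly expressing CHO lines with similar receptor levels; Gi/o-coupled M2 and M4 cells co-transfected with chimeric Gqi5 to couple to Ca2+ mobilization. Read-outs are PAM EC50 and ACh max response. Mean ± SEM of at least three independent determinations.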

[4] = biological target: T3, Muscarinic acetylcholine receptor M2 (Rattus norvegicus, UniProt P10980); assay: Activity at rat muscarinic acetylcholine receptor subtype 2 expressed in CHO cells co-transfected with chimeric Gqi5 by calcium mobilization assay; assay type: functional, cell-based; summary of the method: as §1
T3 sequence (P10980 whole entry): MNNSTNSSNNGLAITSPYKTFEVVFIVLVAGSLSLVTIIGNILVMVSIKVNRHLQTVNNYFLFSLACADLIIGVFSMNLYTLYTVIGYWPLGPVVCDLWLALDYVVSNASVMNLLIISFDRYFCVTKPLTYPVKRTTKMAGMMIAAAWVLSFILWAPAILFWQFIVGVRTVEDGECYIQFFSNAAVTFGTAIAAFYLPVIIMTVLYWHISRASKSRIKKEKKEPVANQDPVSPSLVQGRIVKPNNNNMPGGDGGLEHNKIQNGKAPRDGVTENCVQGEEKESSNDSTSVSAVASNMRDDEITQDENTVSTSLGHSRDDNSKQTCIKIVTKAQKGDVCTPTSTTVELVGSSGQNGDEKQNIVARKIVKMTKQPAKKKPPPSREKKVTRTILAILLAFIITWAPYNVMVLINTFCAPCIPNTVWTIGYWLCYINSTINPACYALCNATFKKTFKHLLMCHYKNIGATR

[5] = biological target: T4, Muscarinic acetylcholine receptor M2 (Homo sapiens, UniProt P08172); assay: Activity at human muscarinic acetylcholine receptor subtype 2 expressed in CHO cells co-transfected with chimeric Gqi5 by calcium mobilization assay; assay type: functional, cell-based; summary of the method: as §1
T4 sequence (P08172 whole entry): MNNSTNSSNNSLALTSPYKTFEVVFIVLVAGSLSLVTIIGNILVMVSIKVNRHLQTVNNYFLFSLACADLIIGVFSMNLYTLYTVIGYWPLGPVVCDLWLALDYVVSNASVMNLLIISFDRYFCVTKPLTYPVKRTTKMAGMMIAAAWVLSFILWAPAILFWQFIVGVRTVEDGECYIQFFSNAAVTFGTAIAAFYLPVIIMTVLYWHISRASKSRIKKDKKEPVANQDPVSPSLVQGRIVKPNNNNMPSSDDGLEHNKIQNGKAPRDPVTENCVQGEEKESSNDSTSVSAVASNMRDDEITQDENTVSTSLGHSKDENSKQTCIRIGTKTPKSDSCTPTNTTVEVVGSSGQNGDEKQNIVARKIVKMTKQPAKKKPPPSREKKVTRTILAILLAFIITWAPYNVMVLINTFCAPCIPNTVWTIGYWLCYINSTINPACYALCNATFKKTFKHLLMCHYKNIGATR

[6] = biological target: Muscarinic acetylcholine receptor M3 (Homo sapiens, UniProt P20309); assay: Activity at human muscarinic acetylcholine receptor subtype 3 expressed in CHO cells by calcium mobilization assay acetylcholine; assay type: functional, cell-based; summary of the method: as §1
Muscarinic acetylcholine receptor M3, sequence (P20309 whole entry, looked up): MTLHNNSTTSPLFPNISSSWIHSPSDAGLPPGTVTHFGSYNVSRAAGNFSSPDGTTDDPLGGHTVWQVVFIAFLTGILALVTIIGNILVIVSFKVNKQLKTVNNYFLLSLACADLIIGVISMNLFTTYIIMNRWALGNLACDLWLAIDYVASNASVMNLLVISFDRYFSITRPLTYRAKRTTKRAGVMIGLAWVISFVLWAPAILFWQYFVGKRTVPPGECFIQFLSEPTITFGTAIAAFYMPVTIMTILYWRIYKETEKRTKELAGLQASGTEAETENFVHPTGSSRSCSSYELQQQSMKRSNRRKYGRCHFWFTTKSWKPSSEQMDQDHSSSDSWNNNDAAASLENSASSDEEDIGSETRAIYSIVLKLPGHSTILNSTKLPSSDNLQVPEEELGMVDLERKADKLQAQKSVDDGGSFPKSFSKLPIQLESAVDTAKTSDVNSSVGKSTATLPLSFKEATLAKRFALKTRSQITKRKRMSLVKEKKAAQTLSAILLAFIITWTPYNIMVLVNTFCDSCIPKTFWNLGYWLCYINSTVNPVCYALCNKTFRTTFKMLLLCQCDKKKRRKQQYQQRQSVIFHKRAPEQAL

SMILES: CCN(Cc1ccccc1C(F)(F)F)C(=O)C1CCN(S(=O)(=O)c2ccc3[nH]ncc3c2)CC1
- half-life [1]: 22 min
- Ratio EC50 (Homo sapiens): > 10
- fold change (FC) [2]: 9
- EC50 [3]: 0.61 µM
- EC50 [4]: > 30 µM
- EC50 [5]: > 30 µM
- %max [6]: 67%
